Measured values taken from ChEMBL document CHEMBL1944627, “[¹⁸F]GE-180: a novel fluorine-18 labelled PET tracer for imaging Translocator protein 18 kDa (TSPO)” (Bioorg Med Chem Lett, 2012).

Columns and labels:
Brain = experiment: Biodistribution in Sprague-Dawley rat whole brain at 1 to 3 MBq, iv after 2 mins by gamma counting; type: ADME, organism-based; conditions: in vivo
In short: (§1)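 Tracer formulated in Dulbecco's PBS and given iv, about 1–3 MBq at 10 MBq/mL, under 4% isoflurane, to naive rats (n = 3). Animals were killed at set times after injection. Brain was dissected into regions including striatum and olfactory bulbs, and activity was counted by gamma counter. Values are % id/g, and regional ratios were taken between times or regions.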

[1] = Metabolic stability in Sprague-Dawley rat brain assessed as compound remaining at 1 to 3 MBq, iv after 60 mins by HPLC analysis; type: ADME, organism-based; conditions: read-out: Stability
In short: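 Radiotracer was injected iv into rats. Brain and plasma were sampled at 10, 30 and 60 min post injection to follow metabolic fate. Brain radioactivity at 60 min is expressed as % parent tracer remaining.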

[2] = Ratio of drug uptake in striatum in Sprague-Dawley rat at 1 to 3 MBq, iv after 2 mins to drug uptake in striatum in Sprague-Dawley rat at 1 to 3 MBq, iv after 30 mins; conditions: in vivo
[3] = Ratio of drug uptake in olfactory bulb to striatum in Sprague-Dawley rat at 1 to 3 MBq, iv after 30 mins by gamma counting; conditions: in vivo, 0.5 h
Rattus norvegicus = experiment: Biodistribution in Sprague-Dawley rat olfactory bulbs at 1 to 3 MBq, iv after 30 mins by gamma counting; type: ADME, organism-based, Olfactory bulb; conditions: in vivo, 0.5 h; in short: as §1
Translocator protein = Translocator protein (Rattus norvegicus, UniProt P16257); experiment: Displacement of [3H]PK11195 from TSPO receptor in Wistar rat heart homogenate after 15 mins; type: tissue-based
[4] = Lipophilicity, log D of the compound at pH 7.4; type: physicochemical; conditions: buffer

Sequence of Translocator protein (P16257 whole entry, looked up): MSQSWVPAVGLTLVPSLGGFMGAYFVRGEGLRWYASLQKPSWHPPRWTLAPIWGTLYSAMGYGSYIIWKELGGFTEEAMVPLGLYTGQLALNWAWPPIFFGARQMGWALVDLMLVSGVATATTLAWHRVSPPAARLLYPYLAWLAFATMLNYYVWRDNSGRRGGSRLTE

## CCN(CC)C(=O)C1CCCc2c1c1ccccc1n2CC[18F] (stereo not drawn)
Brain
  Drug uptake: 0.53 % ID/g
[1]
  remaining at 1 h: 62%
[2]
  Ratio: 4.08
[3]
  Ratio: 3.25
Rattus norvegicus
  Drug uptake: 0.39 % ID/g

## CCN(CC)C(=O)C1CCCc2c1c1cc(OC)ccc1n2CC[18F] (stereo not drawn)
Brain
  Drug uptake: 0.39 % ID/g
[1]
  remaining at 1 h: 76%
[2]
  Ratio: 4.25
[3]
  Ratio: 3.88
Rattus norvegicus
  Drug uptake: 0.31 % ID/g

## CCN(CC)C(=O)C1CCCc2c1c1cc(OC)c(F)cc1n2CCF (racemic)
Translocator protein
  Ki: 1.5 nM
[4]
  logD: 2.38

## CCN(Cc1ccccc1)C(=O)C1CCCc2c1c1ccccc1n2CCF (racemic)
Translocator protein
  Ki: 0.73 nM
[4]
  logD: 2.84

## CCCN(CC)C(=O)C1CCCc2c1c1ccccc1n2CC[18F] (stereo not drawn)
Brain
  Drug uptake: 0.45 % ID/g
[2]
  Ratio: 1.77
[3]
  Ratio: 2.09
Rattus norvegicus
  Drug uptake: 0.46 % ID/g

## CCN(CC)C(=O)C1CCCc2c1c1ccccc1n2CCF (racemic)
Translocator protein
  Ki: 5.4 nM
[4]
  logD: 2.78

## O=C(C1CCCc2c1c1ccccc1n2CC[18F])N1CCCCC1 (stereo not drawn)
Brain
  Drug uptake: 0.51 % ID/g
[1]
  remaining at 1 h: 83%
Rattus norvegicus
  Drug uptake: 0.25 % ID/g

## COc1ccc(OC)c(CN(C(=O)CF)c2ccccc2Oc2ccccc2)c1
[1]
  remaining at 1 h: 91%

## COc1ccc(OC)c(CN(C(=O)C[18F])c2ccccc2Oc2ccccc2)c1
Brain
  Drug uptake: 0.74 % ID/g
Rattus norvegicus
  Drug uptake: 0.49 % ID/g

## O=C(NCc1ccccc1)C1CCCc2c1c1ccccc1n2CCF (racemic)
Translocator protein
  Ki: 28.6 nM
[4]
  logD: 2.47

## CCN(CC)C(=O)C1CCCc2c1c1cc(OC)c(F)cc1n2CC[18F] (stereo not drawn)
Brain
  Drug uptake: 0.29 % ID/g
[2]
  Ratio: 4.17
[3]
  Ratio: 3.5
Rattus norvegicus
  Drug uptake: 0.21 % ID/g

## CCN(Cc1ccccc1)C(=O)C1CCCc2c1c1ccccc1n2CC[18F] (stereo not drawn)
Brain
  Drug uptake: 0.48 % ID/g
[1]
  remaining at 1 h: 76%
[2]
  Ratio: 4.3
[3]
  Ratio: 3.4
Rattus norvegicus
  Drug uptake: 0.34 % ID/g

## O=C(C1CCCc2c1c1ccccc1n2CC[18F])N1CCCC1 (stereo not drawn)
Brain
  Drug uptake: 0.34 % ID/g
Rattus norvegicus
  Drug uptake: 0.12 % ID/g

## CCN(CC)C(=O)C1CCCc2c1c1ccc(OC)cc1n2CCF (racemic)
Translocator protein
  Ki: 5.5 nM
[4]
  logD: 2.41

## CCN(CC)C(=O)C1CCCc2c1c1c(OC)cccc1n2CC[18F] (racemic)
Brain
  Drug uptake: 0.52 % ID/g
[1]
  remaining at 1 h: 90%
Rattus norvegicus
  Drug uptake: 0.36 % ID/g

## O=C(C1CCCc2c1c1ccccc1n2CCF)N1CCCCCC1 (racemic)
Translocator protein
  Ki: 4.4 nM
[4]
  logD: 2.35

## CC(C)N(C)C(=O)C1CCCc2c1c1cc(F)ccc1n2CCF (racemic)
Translocator protein
  Ki: 8.23 nM
[4]
  logD: 2.72

## CCN(CC)C(=O)[C@@H]1CCCc2c1c1c(OC)cccc1n2CC[18F]
Brain
  Drug uptake: 0.53 % ID/g
Rattus norvegicus
  Drug uptake: 0.23 % ID/g

## CCCN(C)C(=O)C1CCCc2c1c1ccccc1n2CC[18F] (stereo not drawn)
Brain
  Drug uptake: 0.39 % ID/g
[2]
  Ratio: 3.5
[3]
  Ratio: 2.5
Rattus norvegicus
  Drug uptake: 0.25 % ID/g

## O=C(C1CCCc2c1c1ccccc1n2CCF)N1CCCC1 (racemic)
Translocator protein
  Ki: 503 nM
[4]
  logD: 2.18

## CCCN(CC)C(=O)C1CCCc2c1c1ccccc1n2CCF (racemic)
Translocator protein
  Ki: 0.38 nM

## CCN(CC)C(=O)C1CCCc2c1c1cc(F)c(OC)cc1n2CCF (racemic)
Translocator protein
  Ki: 3.1 nM
[4]
  logD: 2.08

## CCN(CC)C(=O)C1CCCc2c1c1cc(OC)ccc1n2CCF (racemic)
Translocator protein
  Ki: 1.9 nM
[4]
  logD: 2.71

## CCN(CC)C(=O)C1CCCc2c1c1ccc(F)cc1n2CC[18F] (stereo not drawn)
Brain
  Drug uptake: 0.52 % ID/g
[2]
  Ratio: 1.8
[3]
  Ratio: 1.92
Rattus norvegicus
  Drug uptake: 0.48 % ID/g

## CCN(CC)C(=O)C1CCCc2c1c1c(OC)cccc1n2CCF (racemic)
Translocator protein
  Ki: 2.4 nM
[4]
  logD: 2.95

## CCCN(CCC)C(=O)C1CCCc2c1c1ccccc1n2CC[18F] (stereo not drawn)
Brain
  Drug uptake: 0.49 % ID/g
[2]
  Ratio: 2.39
[3]
  Ratio: 2.2
Rattus norvegicus
  Drug uptake: 0.4 % ID/g

## CCN(CC)C(=O)[C@H]1CCCc2c1c1c(OC)cccc1n2CC[18F]
Brain
  Drug uptake: 0.53 % ID/g
[1]
  remaining at 1 h: 94%
Rattus norvegicus
  Drug uptake: 0.45 % ID/g

## CCCN(C)C(=O)C1CCCc2c1c1ccccc1n2CCF (racemic)
Translocator protein
  Ki: 2.2 nM
[4]
  logD: 1.99

## CC(C)N(C(=O)C1CCCc2c1c1ccccc1n2CCF)C(C)C (racemic)
Translocator protein
  Ki: 1.7 nM
[4]
  logD: 2.28

## CC(C)N(C(=O)C1CCCc2c1c1ccccc1n2CC[18F])C(C)C (stereo not drawn)
Brain
  Drug uptake: 0.48 % ID/g
[1]
  remaining at 1 h: 43%
[2]
  Ratio: 5.11
[3]
  Ratio: 2.78
Rattus norvegicus
  Drug uptake: 0.25 % ID/g

## CCN(CC)C(=O)C1CCCc2c1c1ccc(F)cc1n2CCF (racemic)
Translocator protein
  Ki: 1.05 nM

## CCCCCCN(CCCCCC)C(=O)C1CCCc2c1c1ccccc1n2CCF (racemic)
Translocator protein
  Ki: 0.7 nM
[4]
  logD: 2.13

## CCN(CC)C(=O)C1CCCc2c1c1cc(F)ccc1n2CC[18F] (stereo not drawn)
Brain
  Drug uptake: 0.56 % ID/g
[1]
  remaining at 1 h: 84%
Rattus norvegicus
  Drug uptake: 0.41 % ID/g

## O=C(C1CCCc2c1c1ccccc1n2CCF)N1CCCCC1 (racemic)
Translocator protein
  Ki: 18.3 nM
[4]
  logD: 2.53

## CCCN(CCC)C(=O)C1CCCc2c1c1ccccc1n2CCF (racemic)
Translocator protein
  Ki: 0.7 nM
[4]
  logD: 2.98

## CCCCCCN(CCCCCC)C(=O)C1CCCc2c1c1ccccc1n2CC[18F] (stereo not drawn)
Brain
  Drug uptake: 0.06 % ID/g
[2]
  Ratio: 0.44
[3]
  Ratio: 1.11
Rattus norvegicus
  Drug uptake: 0.1 % ID/g

## CCN(CC)C(=O)C1CCCc2c1c1ccc(OC)cc1n2CC[18F] (stereo not drawn)
Brain
  Drug uptake: 0.36 % ID/g
[2]
  Ratio: 4
[3]
  Ratio: 4.33
Rattus norvegicus
  Drug uptake: 0.39 % ID/g

## O=C(C1CCCc2c1c1ccccc1n2CCF)N1CCOCC1 (racemic)
Translocator protein
  Ki: 607 nM
[4]
  logD: 1.53

## CCN(CC)C(=O)C1CCCc2c1c1cc(F)c(OC)cc1n2CC[18F] (stereo not drawn)
Brain
  Drug uptake: 0.33 % ID/g
[2]
  Ratio: 3
[3]
  Ratio: 2.78
Rattus norvegicus
  Drug uptake: 0.25 % ID/g

## CCC(C)N([11CH3])C(=O)c1cc2ccccc2c(-c2ccccc2Cl)n1 (stereo not drawn)
Brain
  Drug uptake: 0.28 % ID/g
[1]
  remaining at 1 h: 100%
Rattus norvegicus
  Drug uptake: 0.21 % ID/g

## CC(C)N(C)C(=O)C1CCCc2c1c1ccccc1n2CCF (racemic)
Translocator protein
  Ki: 4 nM
[4]
  logD: 2.2

## CCOc1ccc2c(c1)c1c(n2CC[18F])CCCC1C(=O)N(CC)CC (stereo not drawn)
Brain
  Drug uptake: 0.33 % ID/g
[2]
  Ratio: 3
[3]
  Ratio: 2.5
Rattus norvegicus
  Drug uptake: 0.25 % ID/g

## CN(C)C(=O)C1CCCc2c1c1ccccc1n2CCF (racemic)
Translocator protein
  Ki: 502 nM
[4]
  logD: 1.7

## CCN(CC)C(=O)C1CCCc2c1c1c(OC)cc(OC)cc1n2CCF (racemic)
Translocator protein
  Ki: 4.34 nM
[4]
  logD: 1.95

## CCN(CC)C(=O)C1CCCc2c1c1cc(O)ccc1n2CCF (racemic)
Translocator protein
  Ki: 135 nM
[4]
  logD: 1.7

## CCOc1ccc2c(c1)c1c(n2CCF)CCCC1C(=O)N(CC)CC (racemic)
Translocator protein
  Ki: 3.1 nM
[4]
  logD: 2.56

## CCN(CC)C(=O)C1CCCc2c1c1c(F)cccc1n2CC[18F] (stereo not drawn)
Brain
  Drug uptake: 0.5 % ID/g
[1]
  remaining at 1 h: 93%
Rattus norvegicus
  Drug uptake: 0.51 % ID/g

## CCN(CC)C(=O)C1CCCc2c1c1cc(F)ccc1n2CCF (racemic)
Translocator protein
  Ki: 3.8 nM
[4]
  logD: 2.37

## CN(Cc1ccccc1)C(=O)C1CCCc2c1c1cc(F)ccc1n2CCF (racemic)
Translocator protein
  Ki: 1.45 nM
[4]
  logD: 3.1

## CN(Cc1ccccc1)C(=O)C1CCCc2c1c1ccccc1n2CCF (racemic)
Translocator protein
  Ki: 1.3 nM
[4]
  logD: 2.42
